Results published in ChEMBL document CHEMBL3046806, “Synthesis and herbicidal activity of novel 3-aminocarbonyl-2-oxazolidinethione derivatives containing a substituted pyridine ring” (2006).
The source made the active and inactive calls. No cut-off for these calls is given here.

Assays:
[1] = tested on: Brassica rapa subsp. oleifera; test: Herbicidal activity against Brassica rapa subsp. oleifera assessed as growth inhibition rate at 100 mg/L 7 days post compound treatment; format: functional; conditions: 168 h, read-out: GI
How it was run: (§1)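 Compound dissolved in DMF and diluted to the test concentration with water containing emulsifier 0201 (anionic/nonionic surfactant, 0.1 g L-1). Seeds were sown once the agar cooled and kept at 24 ± 1 °C under 3000 lx light for 7 days. Read-out was root growth inhibition (%) versus control, in three replicates of 150 seeds per species per concentration.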

Echinochloa crus-galli [2] = test: Herbicidal activity against Echinochloa crus-galli (barnyard grass) assessed as induction of yellow symptoms of leaves 7 days post compound treatment; format: functional, organism-based
Echinochloa crus-galli [3] = test: Herbicidal activity against Echinochloa crus-galli (barnyard grass) assessed as induction weed albinism 7 days post compound treatment; format: functional, organism-based
Cucumis sativus = test: Herbicidal activity against Cucumis sativus (cucumber) assessed as growth inhibition rate at 100 mg/L 7 days post compound treatment; format: functional; conditions: 168 h, read-out: GI; how it was run: as §1
Eclipta prostrata = test: Herbicidal activity against Eclipta prostrata assessed as growth inhibition rate at 100 mg/L 7 days post compound treatment; format: functional; conditions: 168 h, read-out: GI; how it was run: as §1
Sorghum bicolor = test: Herbicidal activity against Sorghum bicolor assessed as growth inhibition rate at 100 mg/L 7 days post compound treatment; format: functional; conditions: 168 h, read-out: GI; how it was run: as §1
Digitaria sanguinalis = test: Herbicidal activity against Digitaria sanguinalis (hairy crabgrass) assessed as growth inhibition rate at 100 mg/L 7 days post compound treatment; format: functional; conditions: 168 h, read-out: GI; how it was run: as §1
Echinochloa crus-galli [4] = test: Herbicidal activity against Echinochloa crus-galli (barnyard grass) assessed as growth inhibition rate at 100 mg/L 7 days post compound treatment; format: functional; conditions: 168 h, read-out: GI; how it was run: as §1

Row | SMILES | inhibition of growth at 100 µg/mL [1] [%] | Activity (Echinochloa crus-galli [2]) | Activity (Echinochloa crus-galli [3]) | inhibition of growth at 100 µg/mL (Cucumis sativus) [%] | inhibition of growth at 100 µg/mL (Eclipta prostrata) [%] | inhibition of growth at 100 µg/mL (Sorghum bicolor) [%] | inhibition of growth at 100 µg/mL (Digitaria sanguinalis) [%] | inhibition of growth at 100 µg/mL (Echinochloa crus-galli [4]) [%]
1 | C[C@@H]1[C@H](c2ccncc2)OC(=S)N1C(=O)Nc1ccccc1[N+](=O)[O-] (relative stereo) | 50 | Active | Active | 20 | 80 | 70 | 70 | 60
2 | CCOc1ccc([C@@H]2OC(=S)N(C(=O)Nc3ccccc3OCC)[C@@H]2C)cn1 (relative stereo) | 0 | Active | Active | 0 | 20 | 0 | 80 | 50
3 | C[C@@H]1[C@H](c2ccncc2)OC(=S)N1C(=O)NC1CCCCC1 (relative stereo) | 80 | Active | Active | 20 | 85 | 30 | 80 | 90
4 | C[C@@H]1[C@H](c2ccc(OCC(F)(F)F)nc2)OC(=S)N1C(=O)NC1CCCCC1 (relative stereo) | 40 | Active | Active | 40 | 80 | 60 | 70 | 80
5 | C[C@@H]1[C@H](c2ccccn2)OC(=S)N1C(=O)NC1CCCCC1 (relative stereo) | 0 | Active | Active | 0 | 80 | 0 | 70 | 70
6 | CCOc1ccccc1NC(=O)N1C(=S)O[C@@H](c2ccc(Cl)nc2)[C@H]1C (relative stereo) | 90 | Active | Active | 90 | 90 | 70 | 80 | 90
